According to ChEMBL document CHEMBL1687794, “Phenotypic and biochemical comparison of the carbapenem-hydrolyzing activities of five plasmid-borne AmpC β-lactamases” (2010):
In brackets after ≈: the same amount, converted by molar mass.

Key:
Escherichia coli [1] = test: Antimicrobial activity against Escherichia coli TOP10 transformed with Escherichia coli EC-6 plasmid carrying AmpC-B2 by agar dilution method; format: functional
Procedure, shortened: (§1)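 Agar dilution MICs on Mueller-Hinton agar, 10^4 CFU per spot, read by CLSI guidelines. Strains are wild-type E. coli TOP10, with or without a cloned ampC gene (native promoter removed, lacZ promoter-driven). Antibiotics tested: cefoxitin, cefuroxime, cefotaxime, ceftazidime, cefepime, imipenem, ertapenem, meropenem.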

Escherichia coli [2] = test: Antimicrobial activity against OmpC/OmpF porin deficient Escherichia coli HB4 transformed with Escherichia coli pGLK-1 plasmid carrying FOX-1 by agar dilution method; format: functional
Procedure, shortened: (§2)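 Agar dilution on Mueller-Hinton agar, inoculum 10^4 CFU per spot, interpreted per CLSI. Host is E. coli HB4, which lacks OmpC and OmpF, with or without a cloned ampC gene under the lacZ promoter. Panel: cefoxitin, cefuroxime, cefotaxime, ceftazidime, cefepime, imipenem, ertapenem, meropenem.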

Escherichia coli [3] = test: Antimicrobial activity against Escherichia coli TOP10 transformed with Escherichia coli pGLK-1 plasmid carrying FOX-1 by agar dilution method; format: functional; procedure, shortened: as §1
Escherichia coli [4] = test: Antimicrobial activity against OmpC/OmpF porin deficient Escherichia coli HB4 transformed with Escherichia coli ECB2 plasmid carrying CMY-2 by agar dilution method; format: functional; procedure, shortened: as §2
Escherichia coli [5] = test: Antimicrobial activity against Escherichia coli TOP10 transformed with Escherichia coli ECB2 plasmid carrying CMY-2 by agar dilution method; format: functional; procedure, shortened: as §1
Escherichia coli [6] = test: Antimicrobial activity against Escherichia coli TOP10 transformed with Enterobacter asburiae CIP 105006 plasmid carrying ACT-1 by agar dilution method; format: functional; procedure, shortened: as §1
Escherichia coli [7] = test: Antimicrobial activity against OmpC/OmpF porin deficient Escherichia coli HB4 transformed with Enterobacter asburiae CIP 105006 plasmid carrying ACT-1 by agar dilution method; format: functional; procedure, shortened: as §2
Escherichia coli [8] = test: Antimicrobial activity against Escherichia coli TOP10 transformed with Escherichia coli ECB-1 plasmid carrying ACC-1 by agar dilution method; format: functional; procedure, shortened: as §1
Escherichia coli [9] = test: Antimicrobial activity against OmpC/OmpF porin deficient Escherichia coli HB4 transformed with Escherichia coli EC-6 plasmid carrying AmpC-B2 by agar dilution method; format: functional; procedure, shortened: as §2
Escherichia coli [10] = test: Antimicrobial activity against OmpC/OmpF porin deficient Escherichia coli HB4 transformed with Escherichia coli ECB-1 plasmid carrying ACC-1 by agar dilution method; format: functional; procedure, shortened: as §2
Escherichia coli [11] = test: Antimicrobial activity against Escherichia coli TOP10 by agar dilution method
Escherichia coli [12] = test: Antimicrobial activity against OmpC/OmpF porin deficient Escherichia coli HB4 by agar dilution method; format: functional; procedure, shortened: as §2
Escherichia coli [13] = test: Antimicrobial activity against Escherichia coli TOP10 transformed with Escherichia coli DH10B plasmid carrying DHA-1 by agar dilution method; format: functional; procedure, shortened: as §1
Escherichia coli [14] = test: Antimicrobial activity against OmpC/OmpF porin deficient Escherichia coli HB4 transformed with Escherichia coli DH10B plasmid carrying DHA-1 by agar dilution method; format: functional; procedure, shortened: as §2
[15] = Ratio of Kcat to Km for Beta-lactamase ACC-1
Procedure, shortened: (§3)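 Purified TOP10-expressed AmpC enzymes, assayed spectrophotometrically at 30°C, 100 mM sodium phosphate pH 7.0. Cephaloridine Km and kcat from initial rates via Eadie-Hofstee linearization. For imipenem, Ki replaced Km, measured against cephaloridine as reporter substrate. kcat from initial rates at saturating substrate ([S] = 100 × Km) using undiluted enzyme extract. Efficiency taken as kcat/Km.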

[16] = Ratio of Kcat to Km for Beta-lactamase AmpC-B2; procedure, shortened: as §3
[17] = Activity of Beta-lactamase FOX-1
Procedure, shortened: (§4)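 Enzyme source: AmpC genes cloned without native promoter under lacZ control, expressed in E. coli TOP10, purified (FOX-1 by two Q-Sepharose steps, bis-Tris pH 6.8 then Tris-HCl pH 9). Hydrolysis monitored spectrophotometrically at 30°C in 100 mM sodium phosphate pH 7.0 with cephaloridine, ertapenem, imipenem or meropenem. kcat from initial rates at saturating substrate ([S] = 100 × Km).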

[18] = Ratio of Kcat to Km for Beta-lactamase CMY-2; procedure, shortened: as §3
[19] = Ratio of Kcat to Km for Beta-lactamase DHA-1; procedure, shortened: as §3
[20] = Ratio of Kcat to Km for Beta-lactamase FOX-1; procedure, shortened: as §3
[21] = Activity of Beta-lactamase ACT-1; procedure, shortened: as §4
[22] = Activity of Beta-lactamase AmpC-B2; procedure, shortened: as §4
[23] = Activity of Beta-lactamase ACC-1
Procedure, shortened: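 ACC-1 cloned without its native promoter behind the lacZ promoter, expressed in E. coli TOP10 and purified. Ki, Km and kcat measured by UV spectrophotometry at 30°C in 100 mM sodium phosphate pH 7.0. Cephaloridine Km/kcat from initial rates by Eadie-Hofstee analysis. Imipenem Ki measured against cephaloridine reporter substrate; kcat from initial rates at [S] = 100 × Km.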

[24] = Activity of Beta-lactamase CMY-2; procedure, shortened: as §4
[25] = Activity of Beta-lactamase DHA-1; procedure, shortened: as §4
[26] = Ratio of Kcat to Km for Beta-lactamase ACT-1; procedure, shortened: as §3

| Compound | MIC (Escherichia coli [1]) | MIC (Escherichia coli [2]) | MIC (Escherichia coli [3]) | MIC (Escherichia coli [4]) | MIC (Escherichia coli [5]) | MIC (Escherichia coli [6]) | MIC (Escherichia coli [7]) | MIC (Escherichia coli [8]) | MIC (Escherichia coli [9]) | MIC (Escherichia coli [10]) | MIC (Escherichia coli [11]) | MIC (Escherichia coli [12]) | MIC (Escherichia coli [13]) | MIC (Escherichia coli [14]) | further results |
| --- | --- | --- | --- | --- | --- | --- | --- | --- | --- | --- | --- | --- | --- | --- | --- |
| CC(C)(O/N=C(\C(=O)N[C@@H]1C(=O)N2C(C(=O)[O-])=C(C[n+]3ccccc3)CS[C@H]12)c1csc(N)n1)C(=O)O [CEFTAZIDIME] | 1 µg/mL (≈ 1.83 µM) | 512 µg/mL (≈ 937 µM) | 64 µg/mL (≈ 117 µM) | > 512 µg/mL | 256 µg/mL (≈ 468 µM) | 128 µg/mL (≈ 234 µM) | > 512 µg/mL | 8 µg/mL (≈ 14.6 µM) | 8 µg/mL (≈ 14.6 µM) | 16 µg/mL (≈ 29.3 µM) | 0.06 µg/mL (≈ 0.11 µM) | 4 µg/mL (≈ 7.32 µM) | 64 µg/mL (≈ 117 µM) | 256 µg/mL (≈ 468 µM) |  |
| O=C(Cc1cccs1)N[C@@H]1C(=O)N2C(C(=O)[O-])=C(C[n+]3ccccc3)CS[C@H]12 |  |  |  |  |  |  |  |  |  |  |  |  |  |  | kcat/Km [15]: 330000 M⁻¹ s⁻¹; kcat/Km [16]: 250000 M⁻¹ s⁻¹; Km [17]: 630 µM; kcat [17]: 228 s⁻¹; kcat/Km [18]: 3.3e+06 M⁻¹ s⁻¹; kcat/Km [19]: 595000 M⁻¹ s⁻¹; kcat/Km [20]: 360000 M⁻¹ s⁻¹; Km [21]: 420 µM; kcat [21]: 481 s⁻¹; Km [22]: 950 µM; kcat [22]: 240 s⁻¹; Km [23]: 420 µM; kcat [23]: 140 s⁻¹; Km [24]: 125 µM; kcat [24]: 412 s⁻¹; Km [25]: 330 µM; kcat [25]: 196 s⁻¹; kcat/Km [26]: 1.14e+06 M⁻¹ s⁻¹ |
| C[C@@H](O)[C@H]1C(=O)N2C(C(=O)O)=C(S[C@@H]3CN[C@H](C(=O)N(C)C)C3)[C@H](C)[C@H]12 [MEROPENEM] | 0.032 µg/mL (≈ 0.0834 µM) | 0.75 µg/mL (≈ 1.96 µM) | 0.125 µg/mL (≈ 0.326 µM) | 8 µg/mL (≈ 20.9 µM) | 0.064 µg/mL (≈ 0.167 µM) | 0.032 µg/mL (≈ 0.0834 µM) | 4 µg/mL (≈ 10.4 µM) | 0.032 µg/mL (≈ 0.0834 µM) | 0.032 µg/mL (≈ 0.0834 µM) | 0.5 µg/mL (≈ 1.3 µM) | 0.032 µg/mL (≈ 0.0834 µM) | 0.032 µg/mL (≈ 0.0834 µM) | 0.032 µg/mL (≈ 0.0834 µM) | 1 µg/mL (≈ 2.61 µM) |  |
| CO/N=C(\C(=O)N[C@@H]1C(=O)N2C(C(=O)O)=C(COC(C)=O)CS[C@H]12)c1csc(N)n1 [CEFOTAXIME] | 0.5 µg/mL (≈ 1.1 µM) | 32 µg/mL (≈ 70.3 µM) | 16 µg/mL (≈ 35.1 µM) | 256 µg/mL (≈ 562 µM) | 128 µg/mL (≈ 281 µM) | 64 µg/mL (≈ 141 µM) | 64 µg/mL (≈ 141 µM) | 1 µg/mL (≈ 2.2 µM) | 4 µg/mL (≈ 8.78 µM) | 4 µg/mL (≈ 8.78 µM) | 0.06 µg/mL (≈ 0.132 µM) | 4 µg/mL (≈ 8.78 µM) | 8 µg/mL (≈ 17.6 µM) | 128 µg/mL (≈ 281 µM) |  |
| CO[C@@]1(NC(=O)Cc2cccs2)C(=O)N2C(C(=O)O)=C(COC(N)=O)CS[C@@H]21 [CEFOXITIN] | 128 µg/mL (≈ 299 µM) | > 512 µg/mL | 512 µg/mL (≈ 1200 µM) | > 512 µg/mL | 128 µg/mL (≈ 299 µM) | 512 µg/mL (≈ 1200 µM) | > 512 µg/mL | 2 µg/mL (≈ 4.68 µM) | 512 µg/mL (≈ 1200 µM) | 256 µg/mL (≈ 599 µM) | 2 µg/mL (≈ 4.68 µM) | 256 µg/mL (≈ 599 µM) | 32 µg/mL (≈ 74.9 µM) | > 512 µg/mL |  |
| CO/N=C(\C(=O)N[C@@H]1C(=O)N2C(C(=O)[O-])=C(C[N+]3(C)CCCC3)CS[C@H]12)c1csc(N)n1 [CEFEPIME] | 0.06 µg/mL (≈ 0.125 µM) | 8 µg/mL (≈ 16.6 µM) |  |  | 1 µg/mL (≈ 2.08 µM) | 0.25 µg/mL (≈ 0.52 µM) | 4 µg/mL (≈ 8.32 µM) | 0.125 µg/mL (≈ 0.26 µM) | 1 µg/mL (≈ 2.08 µM) | 4 µg/mL (≈ 8.32 µM) | 0.06 µg/mL (≈ 0.125 µM) | 1 µg/mL (≈ 2.08 µM) | 0.064 µg/mL (≈ 0.133 µM) | 2 µg/mL (≈ 4.16 µM) |  |
| CO/N=C(\C(=O)N[C@@H]1C(=O)N2C(C(=O)O)=C(COC(N)=O)CS[C@H]12)c1ccco1 [CEFUROXIME] | 128 µg/mL (≈ 302 µM) | > 512 µg/mL | 256 µg/mL (≈ 603 µM) | > 512 µg/mL | 128 µg/mL (≈ 302 µM) | 512 µg/mL (≈ 1210 µM) | > 512 µg/mL | 1 µg/mL (≈ 2.36 µM) | 512 µg/mL (≈ 1210 µM) | 128 µg/mL (≈ 302 µM) | 1 µg/mL (≈ 2.36 µM) | 32 µg/mL (≈ 75.4 µM) | 128 µg/mL (≈ 302 µM) | > 512 µg/mL |  |
| C[C@@H](O)[C@H]1C(=O)N2C(C(=O)O)=C(SCCNC=N)C[C@H]12 [IMIPENEM ANHYDROUS] | 0.125 µg/mL (≈ 0.418 µM) | 0.5 µg/mL (≈ 1.67 µM) | 0.25 µg/mL (≈ 0.835 µM) | 32 µg/mL (≈ 107 µM) | 0.5 µg/mL (≈ 1.67 µM) |  | 16 µg/mL (≈ 53.4 µM) |  | 0.5 µg/mL (≈ 1.67 µM) | 0.5 µg/mL (≈ 1.67 µM) |  |  |  | 2 µg/mL (≈ 6.68 µM) | kcat/Km [16]: 2000 M⁻¹ s⁻¹; Km [17]: 35 µM; kcat [17]: 0.01 s⁻¹; kcat/Km [18]: 40000 M⁻¹ s⁻¹; kcat/Km [20]: 300 M⁻¹ s⁻¹; Km [21]: 3 µM; kcat [21]: 0.02 s⁻¹; Km [22]: 35 µM; kcat [22]: 0.08 s⁻¹; kcat [23]: < 0.001 s⁻¹; Km [24]: 1 µM; kcat [24]: 0.04 s⁻¹; kcat [25]: < 0.001 s⁻¹; kcat/Km [26]: 7000 M⁻¹ s⁻¹ |
| C[C@@H](O)[C@H]1C(=O)N2C(C(=O)O)=C(S[C@@H]3CN[C@H](C(=O)Nc4cccc(C(=O)O)c4)C3)[C@H](C)[C@H]12 [ERTAPENEM] | 0.064 µg/mL (≈ 0.135 µM) | 4 µg/mL (≈ 8.41 µM) | 0.032 µg/mL (≈ 0.0673 µM) | 256 µg/mL (≈ 538 µM) | 0.064 µg/mL (≈ 0.135 µM) | 0.016 µg/mL (≈ 0.0336 µM) | 256 µg/mL (≈ 538 µM) | 0.006 µg/mL (≈ 0.0126 µM) | 2 µg/mL (≈ 4.21 µM) | 2 µg/mL (≈ 4.21 µM) | 0.006 µg/mL (≈ 0.0126 µM) | 1 µg/mL (≈ 2.1 µM) | 0.012 µg/mL (≈ 0.0252 µM) | 16 µg/mL (≈ 33.6 µM) |  |
